Converted amounts (≈) assume the structure as drawn.
Tests used:
[1] = test system: Pseudomonas aeruginosa; experiment: Antibacterial activity against Pseudomonas aeruginosa ATCC 27853 by microdilution method; type: functional
Summary of the method: (§1)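 Liquid-medium broth microdilution. Strains kept at -70 °C in glycerol Mueller-Hinton broth; fresh subcultures used for each run. Final inoculum (1-5) × 10^5 cfu/mL. MIC taken as the lowest concentration preventing visible growth. MBC taken as the concentration killing ≥99.9% of the initial inoculum, confirmed by subculturing dilutions onto TSA agar at 30 °C for 18-24 h.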

[2] = test system: Staphylococcus epidermidis; experiment: Antibacterial activity against Staphylococcus epidermidis NCIMB 8853 by microdilution method; type: functional; summary of the method: as §1
[3] = test system: Staphylococcus aureus; experiment: Antibacterial activity against Staphylococcus aureus ATCC 29213 by microdilution method; type: functional; summary of the method: as §1
[4] = test system: Micrococcus luteus; experiment: Antibacterial activity against sMicrococcus luteus NCIMB 8166 by microdilution method; type: functional; summary of the method: as §1
[5] = test system: Escherichia coli; experiment: Antibacterial activity against sEscherichia coli ATCC 35218 by microdilution method; type: functional; summary of the method: as §1
[6] = Toxicity against Artemia salina; type: organism-based; settings: in vivo, read-out: ED50 (the source's name)
Summary of the method: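 Brine shrimp lethality bioassay; the endpoint is death, reported as ED50 in µM.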

SMILES	MIC [1] [µg/mL]	MBC [2] [µg/mL]	MIC [2] [µg/mL]	MBC [3] [µg/mL]	MIC [3] [µg/mL]	MBC [4] [µg/mL]	MIC [4] [µg/mL]	MBC [5] [µg/mL]	MIC [5] [µg/mL]	LC50 [6] [µM]
COc1cc(/C=C/C(=O)NC[C@@H](O)c2ccc(O)cc2)ccc1O	> 700	> 700	600 (≈ 1820 µM)	600 (≈ 1820 µM)	200 (≈ 607 µM)	700 (≈ 2130 µM)	400 (≈ 1210 µM)	700 (≈ 2130 µM)	400 (≈ 1210 µM)	–
CCCCCC(O)C(O)/C=C/C(O)CCCCCCCC(=O)O (centres undefined)	> 700	> 700	600 (≈ 1820 µM)	> 700	500 (≈ 1510 µM)	500 (≈ 1510 µM)	400 (≈ 1210 µM)	–	> 700	–
COc1cc(O[C@@H]2O[C@H](CO)[C@@H](O)[C@H](O)[C@H]2O)cc(OC)c1OC	> 700	> 700	600 (≈ 1730 µM)	> 700	700 (≈ 2020 µM)	> 700	500 (≈ 1440 µM)	–	> 700	28.9
C=C[C@](C)(CC/C=C(\C)CO)O[C@@H]1O[C@H](CO)[C@@H](O)[C@H](O)[C@H]1O	> 700	> 700	700 (≈ 2110 µM)	> 700	700 (≈ 2110 µM)	> 700	600 (≈ 1810 µM)	–	> 700	21.8
CC/C=C\CC(O)C(O)/C=C/C(O)CCCCCCCC(=O)O (centres undefined)	> 700	> 700	600 (≈ 1830 µM)	> 700	500 (≈ 1520 µM)	500 (≈ 1520 µM)	400 (≈ 1220 µM)	–	> 700	–
CC(=O)/C=C/[C@@]12O[C@]1(C)C[C@@H](O)[C@H](O[C@@H]1O[C@H](CO)[C@@H](O)[C@H](O)[C@H]1O)C2(C)C	> 700	> 700	600 (≈ 1490 µM)	> 700	700 (≈ 1740 µM)	> 700	500 (≈ 1240 µM)	–	> 700	10.9
COc1cc(/C=C/C(=O)NCCc2ccc(O)cc2)ccc1O [N-TRANS-FERULOYL TYRAMINE]	> 700	–	> 700	> 700	500 (≈ 1600 µM)	> 700	500 (≈ 1600 µM)	–	> 700	–
N#C[C@H](O[C@@H]1O[C@H](CO)[C@@H](O)[C@H](O)[C@H]1O)c1ccc(O)cc1 [TAXIPHYLLIN]	> 700	> 700	500 (≈ 1610 µM)	700 (≈ 2250 µM)	400 (≈ 1280 µM)	500 (≈ 1610 µM)	200 (≈ 642 µM)	> 700	600 (≈ 1930 µM)	0.96
